The source made the active and inactive calls. The rule behind the calls is not given here.
Key:
[1] = Antioxidant activity assessed as glutathione peroxidase-like activity assessed as time required to reduce the thiol concentration by 50% after addition of H2O2 by UV spectrophotometry; format: physicochemical
Summary of the method: (§1)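 Tomoda-type thiol peroxidase model run in methanol, or ethanol where needed for solubility, at 25 (±3) °C. Catalyst at 0.1 mM final and PhSH at 2 mM final were mixed. After about 120 s, H₂O₂ was added to 5 mM final. PhSSPh formation was followed at 305 nm, with runs repeated more than three times. T₅₀ is the time to halve the thiol after H₂O₂ addition. Ebselen and (PhSe)₂ were each set to 1.0.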

[2] = Antioxidant activity assessed as glutathione peroxidase-like activity by UV spectrophotometry relative to ebselen; format: physicochemical; summary of the method: as §1
[3] = Antioxidant activity assessed as glutathione peroxidase-like activity by UV spectrophotometry relative to (PhSe)2; format: physicochemical; summary of the method: as §1
Brain = experiment: Antioxidant activity in rat brain homogenate assessed as inhibition of Fe(II)-induced TBARS formation after 60 mins by spectrophotometry; format: functional, tissue-based
[4] = biological target: T1, Thioredoxin reductase 1, cytoplasmic (Rattus norvegicus) (UniProt O89049); experiment: Activity of partially purified rat Thioredoxin reductase assessed as NADPH oxidation after 10 mins by spectrophotometry
T1 sequence (whole entry): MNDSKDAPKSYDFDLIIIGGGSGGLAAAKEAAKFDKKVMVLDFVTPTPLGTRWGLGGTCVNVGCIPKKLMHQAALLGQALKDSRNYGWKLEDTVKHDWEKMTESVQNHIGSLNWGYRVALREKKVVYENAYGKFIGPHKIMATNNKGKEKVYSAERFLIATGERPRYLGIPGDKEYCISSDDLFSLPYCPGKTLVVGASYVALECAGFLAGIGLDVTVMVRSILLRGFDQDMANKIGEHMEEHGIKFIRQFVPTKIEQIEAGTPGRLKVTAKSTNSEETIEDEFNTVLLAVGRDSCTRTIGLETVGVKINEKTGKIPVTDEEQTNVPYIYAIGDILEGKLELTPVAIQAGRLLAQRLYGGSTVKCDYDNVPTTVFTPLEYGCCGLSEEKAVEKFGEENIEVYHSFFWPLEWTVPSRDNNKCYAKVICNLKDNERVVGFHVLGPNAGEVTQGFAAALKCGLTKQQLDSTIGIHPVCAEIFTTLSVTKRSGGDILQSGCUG
Summary of the method: (§2)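 Enzyme: partially purified TrxR from rat liver. NADPH consumption read at 340 nm over 10 min, with or without the organoselenium compound. Activity is given as nmol NADPH/min/mg. Efficiency is expressed relative to ebselen. In the reference reaction, NADPH oxidation was checked for sensitivity to […] AuCl₃. Details are in the cited reference.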

[5] = biological target: T1, Thioredoxin reductase 1, cytoplasmic (Rattus norvegicus); experiment: Activity of partially purified rat Thioredoxin reductase assessed as NADPH oxidation after 10 mins by spectrophotometry relative to ebselen; summary of the method: as §2
[6] = biological target: T1, Thioredoxin reductase 1, cytoplasmic (Rattus norvegicus); experiment: Activity of partially purified rat Thioredoxin reductase assessed as 5 umol/L AuCl3-mediated inhibition of NADPH oxidation by spectrophotometry
Summary of the method: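 Partially purified rat liver TrxR was used. NADPH consumption was followed at 340 nm for 10 min in the absence or presence of an organoselenium catalyst. AuCl3 was added to the reaction containing the reference selenium catalyst. Activity was expressed as nmol NADPH/min/mg.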

SMILES | Time [1] | Ratio [2] | Ratio [3] | inhibition (Brain) | Activity [4] | Ratio [5] | inhibition [6]
O=C(NCCc1ccccc1)c1ccccc1[Se][Se]c1ccccc1C(=O)NCCc1ccccc1 | 29.73 min | 5.2 | 1.85 | Active | 0 nmol/min/mg | – | –
CC(Cc1ccccc1)NC(=O)c1ccccc1[Se][Se]c1ccccc1C(=O)NC(C)Cc1ccccc1 (centres undefined) | 16.87 min | 9.14 | 3.26 | Active | 0 nmol/min/mg | – | –
CC(Cc1ccccc1)NC(=O)C[Se][Se]CC(=O)NC(C)Cc1ccccc1 (centres undefined) | 299.63 min | – | – | Active | 0 nmol/min/mg | – | –
c1ccc([Se][Se]c2ccccc2)cc1 | 55.04 min | 2.8 | – | – | – | – | –
CC(Cc1ccccc1)NC(=O)CC[Se][Se]CCC(=O)NC(C)Cc1ccccc1 (centres undefined) | 76 min | 2.03 | – | Active | 13.7 nmol/min/mg | 4 | –
O=C(C[Se][Se]CC(=O)NCCc1ccccc1)NCCc1ccccc1 | 44.9 min | 3.43 | 1.23 | Active | 19.1 nmol/min/mg | 5.6 | –
O=C(CC[Se][Se]CCC(=O)NCCc1ccccc1)NCCc1ccccc1 | 81.43 min | 1.89 | – | Active | 16.1 nmol/min/mg | 4.7 | –
O=c1c2ccccc2[se]n1-c1ccccc1 [EBSELEN] | 154.26 min | – | – | – | 3.4 nmol/min/mg | – | > 95%
